Fewer inactive variants are shown than the library holds.

First the molecules themselves.
B1: tRNA (parent)
chain: GUUCCGUUGGCGUAAUGGUAACGCGUCUCCCUCCUAAGGAGAAGACUGCGGGUUCGAGUCCCGUACGGAACG

This series covers variants of B1. As to the kind of experiment: yeast fitness relative to wild type (ratio to wild type); higher = fitter; tRNA-Arg(CCU), competitive growth, 37 C, YPD. The gist of the method: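 For this measurement, the tRNA-Arg(CCU) gene was varied by chemical synthesis at a 3% per-site mutation rate across 69 sites, and each variant was placed at the native genomic locus in Saccharomyces cerevisiae. The pooled strains went through a 24-hour competition in YPD at 37°C in six parallel replicates, with amplicons from start and end populations read by 100-nucleotide paired-end sequencing. Darwinian fitness relative to wild type followed from the change in each genotype's frequency. Genotypes needed ≥ 100 starting reads, and estimates < 0.5 were set to 0.5.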
U16G A65G: the yeast fitness was determined as 0.904. Turning to U16G A65C, the yeast fitness worked out at 0.932.

In the case of G17A A36C, the yeast fitness was 0.558.

In the case of U16C C33U, the yeast fitness is 0.686.

On to U16G C31G C66U, for which the yeast fitness came to 0.586. U16C C24G U32A A69C: the yeast fitness was at most 0.5. For U16G C24U C49G G63C the value was at most 0.5; for G17A A40U A42C C49A C66A, at most 0.5.

With U16G A36G A45G, the yeast fitness was 0.745. U16C U35C G44C: the yeast fitness was at most 0.5. As for U16C C31G A36U C60G, the yeast fitness was found to be 0.694. For U16G C24G A37U the value was at most 0.5; for U16C C49U A70G, 0.581; for U16C C49U A70U, 0.745.

On to U16G C29G C62G, for which the yeast fitness was at most 0.5. On to U16G C29G C62U, for which the yeast fitness is at most 0.5.

Regarding U16C C27G C60G, the yeast fitness is 0.603. Turning to U16C C22A C31G C46A C49U U54C G68A, the yeast fitness was at most 0.5. For G17A A42U C55U C62A the value was at most 0.5; for U16C G56A, 1.01; for U16G C22G C34G G50C A69U, 0.528. Take U16G A42U C62A A70C: the yeast fitness is at most 0.5. As to U16C G17C C24U, the yeast fitness was 0.559.

Consider U16G C31A, for which the yeast fitness came out at 0.985.

Take U16C G17A C27U C34G G38C A43G C62A: the yeast fitness was at most 0.5. For the variant U16C U32G C49G C55A, the yeast fitness was at most 0.5.

Take G17A A20G A42U: the yeast fitness was 0.644.

In the case of U16C A69C, the yeast fitness amounted to 0.889. For U16G the value was 1; for U16G G44A, 0.994; for U16G C31U G51C A65C, at most 0.5. In the case of U16C A57C, the yeast fitness worked out at 0.674. For U16C A57G the value was 0.925; for G17A A21C C27U C33A A37C, 0.566; for U16G C27A C31G A42G C61A, 0.543. For U16G C24G U59A the value was at most 0.5. For U16C C34A G39C G52A G58A the value was at most 0.5; for U16C G18A C24G A57C, at most 0.5; for G17A A21C C29U G48A, 0.652.

Take U16C U35A: the yeast fitness amounted to 0.74.

In the case of G17A A21U C34G G38C G56C, the yeast fitness was at most 0.5. Consider G17A A21C C29G, for which the yeast fitness came to 0.626. For the variant U16G U47A G52A, the yeast fitness was at most 0.5.

Take U16G C34U C60A A70C: the yeast fitness is at most 0.5. For U16G C31U G58A the value was 0.633. Regarding U16C G18A C34G G39A C62A, the yeast fitness is at most 0.5. For U16C C24G U28A A43C the value was at most 0.5; for U16C C49G C55G C60A C62A G68A A69U, at most 0.5. For U16G A42G the value was 0.78; for U16G A57G C62G, at most 0.5; for U16C C31G C34A, 0.678. In the case of U16G G23A A40C, the yeast fitness is at most 0.5. For U16C C33A A40C the value was at most 0.5; for G17A A20U C24U A65U, at most 0.5. Consider U16G U54A C55U C66A, for which the yeast fitness worked out at 0.58. Regarding U16G C34U C46G U59A, the yeast fitness is at most 0.5. For the variant U16C C33U G58A, the yeast fitness was at most 0.5. For U16G C46G the value was 1.06; for U16G C46A, 0.754; for U16C A43C, 1.01. For U16C U54C G63A the value was 0.501; for G17A A36G G44A U47C A70U, at most 0.5; for U16G C24G U26A G50A, 0.581. For U16G C55U the value was 0.817. On to U16G C55G, for which the yeast fitness was found to be 0.544. For U16G C22G G67C the value was 0.709. Take G17A A40G: the yeast fitness came out at 0.722. For U16G U28A A42G the value was 0.665.

Consider U16G C55U G67C, for which the yeast fitness was at most 0.5. Take U16G U32G C46U: the yeast fitness was at most 0.5.

On to U16G A43U G50C G67A, for which the yeast fitness was at most 0.5. For U16C C34G C55G the value was at most 0.5. For U16C C34G C55A the value was 0.58; for U16G G44A G56A, 0.663; for G17A A37C A65C, at most 0.5. For U16G G56U the value was 0.706. Regarding U16C U26C C33U G63C, the yeast fitness is at most 0.5. Turning to U16G C61G A65U, the yeast fitness was at most 0.5.

As to U16C C27U A42G G67A, the yeast fitness is at most 0.5. For U16G G63C the value was 0.694; for U16C G18U C24U A45C C46G, at most 0.5; for U16G C30A A65G, 0.564. For U16C C22A U53C C66G A69U the value was at most 0.5; for U16C G52A, 0.713.

With U16G U26C C49G, the yeast fitness was at most 0.5. For G17A A20G C34A A40G C66U, the yeast fitness is at most 0.5.

With U16C C24G U28A, the yeast fitness is at most 0.5.

In the case of U16C G48A, the yeast fitness turned out to be 0.996. G17A A57C: the yeast fitness worked out at 0.581. On to G17A A37U G38A, for which the yeast fitness was at most 0.5. As for U16G A37C C66A, the yeast fitness was at most 0.5. Turning to U16G C22G A43G C46G G56C A69G, the yeast fitness was at most 0.5. As for U16C C55U G67A, the yeast fitness came out at 0.528. For U16C C33G C49A C55G G56C the value was at most 0.5; for U16G A43C, 0.919; for U16G A37U, 0.618. For U16G A37G the value was 0.673; for G17A A36C A37U A43C C46U C49G G50A, 0.59; for U16C C29A C55G, 0.573. For U16C C29U A36U C66U G67A the value was at most 0.5; for U16C G51C C55G C62A, at most 0.5. As for U16C G25C U26C C34U U64G, the yeast fitness is 0.528. As for U16G U32C A70G, the yeast fitness was found to be 0.984.

Turning to U16G A21C C34A, the yeast fitness is at most 0.5. U16C C55U: the yeast fitness was found to be 0.831.

As for U16G C31U A42U G56C, the yeast fitness was at most 0.5. For U16G C49U the value was 0.916; for U16G C49G, 0.636. As to G17A A20U C24U U53A, the yeast fitness was at most 0.5. For U16C C24G, the yeast fitness was 0.64. As to U16C C46G A57U, the yeast fitness amounted to 0.588. Turning to U16G C24G C27A, the yeast fitness is at most 0.5. For U16C C24U C33U C55A, the yeast fitness is at most 0.5. For G17A A42U A57U the value was at most 0.5; for U16C C22G A43U, 0.692; for U16G A57G, 0.805. Regarding U16C C33U A36C C49G, the yeast fitness was at most 0.5. For G17A A20G C27G A36C U53A the value was 0.639. Regarding G17A A21G, the yeast fitness turned out to be 0.765. For U16C C22U G63A the value was 0.545. For U16G C31G G63C A65U the value was at most 0.5; for U16C U32C G41C G50A C61G, 0.567. For U16G A45G G67C the value was 0.63. In the case of U16C G17A, the yeast fitness is 0.797. For U16C G17C the value was 0.665; for U16G C49U C60A C61A, at most 0.5. Regarding U16C U19C A21C G23C C49G G52A, the yeast fitness is at most 0.5.

U16C G23C C29G A43U G50A A65C: the yeast fitness was at most 0.5. For U16C C31A G56A A65G C66A G68C the value was at most 0.5.

Turning to U16C G51A A70G, the yeast fitness came out at 0.578. For U16G C24U C29G U35C G50A C66U the value was at most 0.5; for U16C U54C, 0.723; for U16G G48A G68A, 1.09. In the case of U16C U59A G67C, the yeast fitness was 0.675. For U16C C34A A37G U59A the value was at most 0.5. Consider U16C C49A G63A, for which the yeast fitness is at most 0.5. For U16C C34A G41A the value was at most 0.5; for U16G G23C G48A C61A C66U, 0.54.

In the case of G17A A42C A65G, the yeast fitness was at most 0.5.

For U16G U28G C34U G63C, the yeast fitness stood at 0.608. On to U16C U26A C46U G56A C61G G67A, for which the yeast fitness was at most 0.5. For the variant U16G C24U C29G U35C G50A C62A, the yeast fitness is at most 0.5.

Turning to U16C A45C C60G, the yeast fitness is at most 0.5. For U16C C29G C49U C60G the value was at most 0.5; for G17A A37C U54A C55A C66G, at most 0.5; for U16G C22G C46G, 0.657. For U16G A42G A69C A70G the value was at most 0.5. Regarding U16C G41C, the yeast fitness stood at 0.867.

Regarding U16C C33U A36C, the yeast fitness is 0.589.

Turning to U16G U26G U54G, the yeast fitness stood at 0.743. On to U16C A45U C49U G51A A57C C60G, for which the yeast fitness was at most 0.5. For G17A A21C U32C the value was at most 0.5; for U16C C46A, 1.02; for U16C C46G, 0.979. For the variant U16G G39A C61G, the yeast fitness is at most 0.5. As for U16C C30U C62U, the yeast fitness was 0.645. Turning to U16G G41C, the yeast fitness is 0.604. For U16G C22G the value was 1; for G17A A21G G23A C27G A37U G44A C49U, at most 0.5; for U16C C34G G38C C62G A69C, at most 0.5. For U16G A20C A21G C30U the value was 0.579; for U16C C33G G51A C55A, at most 0.5. For G17A A37G A43C the value was at most 0.5; for G17A A43G A45G G48A C62G, at most 0.5. U16C G38C A65U C66U: the yeast fitness stood at 0.569. As to U16G C24U C29G C49G A65G, the yeast fitness is 0.601. For U16G C60U the value was 0.772.

For the origin of these results see the RNAGym collection of RNA variant scans (doi:10.1126/science.aae0568).
